Drawing on ChEMBL document CHEMBL1146203, “Acridone-based inhibitors of inosine 5'-monophosphate dehydrogenase: discovery and SAR leading to the identification of N-(2-(6-(4-ethylpiperazin-1-yl)pyridin-3-yl)propan-2-yl)-2- fluoro-9-oxo-9,10-dihydroacridine-3-carboxamide (BMS-566419)” (J Med Chem, 2007), this text covers IC50, Activity and selectivity ratio for 13 molecules.

Data set [1] relates to CCRF-CEM. Nature of the data set: Inhibition of CEM cell proliferation. The data set is classed as functional, cell-based. As to conditions: Homo sapiens. The essentials:
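Human CEM T-lymphoblasts grown in RPMI 1640 with 10% heat-inactivated FBS and penicillin/streptomycin. Seeded at 3000 cells/well with 0.5% DMSO; compounds tested in triplicate from 10 µM top concentration in 3-fold dilutions.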

Data set [2] deals with Inosine-5'-monophosphate dehydrogenase 2 (Homo sapiens, UniProt P12268). Briefly: Inhibition of human IMPDH2.
Data set [3] deals with PBMC. Briefly: Inhibition of T cell proliferation in PBMC cells. It counts as functional, cell-based. Particulars: Homo sapiens. The essentials: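 Human PBMCs isolated from heparinized whole blood by density gradient and plated at 5 × 10^4 cells/well in RPMI 1640 with 10% FBS. Stimulated with anti-CD3 OKT3 (200 ng/mL) plus soluble anti-CD28 (1 µg/mL). Compounds tested in triplicate from 3.3 µM in 3-fold dilutions with 0.5% DMSO for 72 h.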

The subject of data set [4] is Rattus norvegicus. Nature of the data set: Efficacy against Freund's complete adjuvant-induced arthritis in Lewis rat assessed as inhibition of paw swelling at 15 mg/kg, po after 21 days. The data set is classed as functional, organism-based. Set-up: dose 15 mg/kg. The essentials:
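Adjuvant arthritis induced by subcutaneous Freund's complete adjuvant at the tail base in male Lewis rats. Oral dosing once daily for 21 days from day 0, vehicle 60% PEG400/40% 0.01 N HCl, 8 rats per group. Hind paw volume measured by plethysmometry at baseline and over three weeks; increase above baseline calculated; Student's t test against the vehicle group.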

For data set [5], the species on record is Rattus norvegicus. Briefly: Gastrointestinal toxicity in Lewis rat adjuvant arthritis model. As to conditions: in vivo. The data set is classed as organism-based. The essentials: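 Lewis rats in the adjuvant arthritis setting were given escalating oral daily doses for up to 14 days. Animals were monitored for diarrhea and weight loss, with gross examination and histopathology (crypt cell necrosis) used to define the maximum tolerated dose for GI toxicity.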

Data set [6] can be described thus: Therapeutic index for gastrointestinal toxicity in Lewis rat adjuvant arthritis model. As to conditions: read-out: TI. The essentials:
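GI therapeutic index in the rat adjuvant arthritis model, calculated as the ratio of exposure (AUC) at the maximum tolerated dose for GI toxicity to the AUC at the lowest efficacious dose.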

Activity calls are given as the source filed them. The rule behind the calls is not given here.

For the molecule `CN(C)S(=O)(=O)c1ccc(C(C)(C)NC(=O)c2cc3[nH]c4ccccc4c(=O)c3cc2F)cc1`, the IC50 (as a rule, the concentration that inhibits the measured activity by half) in data set [1] amounted to 0.66 µM; in data set [2], 0.01 µM; in data set [3], 0.2 µM.

Take `C[C@@H](NC(=O)c1ccc2c(=O)c3ccccc3[nH]c2c1)c1ccccc1`: the half-maximal inhibitory concentration (IC50) in data set [2] came out at 0.095 µM.

Molecule `O=C(NCc1ccccc1)c1ccc2c(=O)c3ccccc3[nH]c2c1` had an IC50 in data set [2] of 2.2 µM.

Consider `COc1c(C)c2c(c(O)c1C/C=C(\C)CCC(=O)OCCN1CCOCC1)C(=O)OC2` [MYCOPHENOLATE MOFETIL], for which, in data set [4], the outcome was Active. Moreover, the result in data set [5] was Active. Also, the selectivity ratio in data set [6] is 6.9.

Consider `CC(C)(NC(=O)c1cc2[nH]c3ccccc3c(=O)c2cc1F)c1cccnc1`, for which the values for the IC50 in data set [1], in data set [2] and in data set [3] were 0.42 µM, 0.011 µM and 0.14 µM, respectively.

As to `CN(C)c1cc(C(C)(C)NC(=O)c2cc3[nH]c4ccccc4c(=O)c3cc2F)ccn1`, the concentration for half-maximal inhibition (IC50) in data set [1] is 0.64 µM; in data set [2], 0.014 µM; in data set [3], 0.22 µM.

`CC(C)(NC(=O)c1ccc2c(=O)c3ccccc3[nH]c2c1)c1ccncc1`: the IC50 turned out to be 2.3 µM in data set [1], 0.053 µM in data set [2] and 0.63 µM in data set [3].

With `COc1cc(C(C)(C)NC(=O)c2cc3[nH]c4ccccc4c(=O)c3cc2F)cnc1N1CCOCC1`, the IC50 in data set [1] stood at 0.81 µM; in data set [2], 0.02 µM; in data set [3] it was 0.32 µM.

Take `CC(C)(NC(=O)c1cc2[nH]c3ccccc3c(=O)c2cc1F)c1ccc(S(C)(=O)=O)cc1`: the IC50 in data set [1] worked out at 0.48 µM; in data set [2], 0.012 µM; in data set [3], 0.17 µM.

For the molecule `CC(C)(NC(=O)c1cc2[nH]c3ccccc3c(=O)c2cc1F)c1ccccn1`, the results for the IC50 in data set [1] and in data set [2] were 1 µM and 0.029 µM, respectively.

Take `C[C@H](NC(=O)c1ccc2c(=O)c3ccccc3[nH]c2c1)c1ccccc1`: in data set [2], half-maximal inhibition (IC50) required 0.431 µM.

As to `CC(C)(NC(=O)c1cc2[nH]c3ccccc3c(=O)c2cc1F)c1ccccc1`, the concentration for half-maximal inhibition (IC50) in data set [1] came to 0.83 µM; in data set [2] it was 0.011 µM; in data set [3], 0.22 µM.

Molecule `COc1c(C)c2c(c(O)c1C/C=C(\C)CCC(=O)O)C(=O)OC2` [MYCOPHENOLIC ACID] came in with an IC50 in data set [3] of 0.13 µM.
